From ChEMBL document CHEMBL5247635 (Eur J Med Chem, 2022)
pEC50, pIC50: −log10 of the molar value. Active and inactive are the calls of the source. The rule behind the calls is not given here.

Columns and labels:
[1] = Selectivity index, ratio of CC50 for human HepG2 cells to EC50 for GFP-expressing Leishmania infantum intracellular amastigotes infected in human THP-1 derived macrophage cells; format: toxicity, cell-based; conditions: read-out: Ratio CC50/EC50
[2] = Thermodynamic aqueous solubility of compound at 25 degreeC measured after 24 hrs by HPLC analysis; format: physicochemical; conditions: buffer, read-out: Therm_solubility
Procedure, shortened: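 Excess compound was suspended in water (pH 5.5), sonicated 10 min, equilibrated overnight at room temperature, and centrifuged. Supernatant was diluted and quantified by HPLC (UV 254 nm) against a five-point standard curve (10–500 µM).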

[3] = Cytotoxicity against human HepG2 cells assessed as reduction in cell proliferation measured after 72 hrs by crystal violet staining based analysis; format: toxicity
[4] = tested on: Leishmania infantum; test: Antileishmanial activity against GFP-expressing Leishmania infantum intracellular amastigotes infected in human THP-1 derived macrophage cells assessed as reduction in parasite viability measured for 72 hrs by resazurin/alamar blue fluorometric assay; format: functional, organism-based
Procedure, shortened: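 Human THP-1-derived macrophages infected with GFP-expressing L. infantum amastigotes; compounds at 2.3–75 µM, infected cells monitored for 72 h. EC50 ± SE from three independent experiments.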

[5] = Selectivity index, ratio of CC50 for human HepG2 cells to EC50 for Leishmania infantum MCAN/ES/89/IPZ229/1/89 axenic amastigotes; format: toxicity; conditions: read-out: Ratio CC50/EC50
[6] = tested on: Leishmania infantum; test: Antileishmanial activity against Leishmania infantum MCAN/ES/89/IPZ229/1/89 axenic amastigotes assessed as reduction in parasite viability treated for 24 hrs by PI staining based flow cytometry; format: functional, organism-based; conditions: MCAN/ES/89/IPZ229/1/89, 24 h
Procedure, shortened: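 Axenic amastigotes were seeded from log-phase cultures at 10^5 parasites/mL in M199-based medium at pH 5.4. They were derived from promastigotes by 3 days at 37 °C. Compounds at 2.3–75 µM for 24 h at 37 °C. Viability read by propidium iodide flow cytometry. EC50 ± SE from three independent experiments, each in triplicate.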

[7] = Cytotoxicity against human HepG2 cells assessed as reduction in cell proliferation treated for 24 hrs by crystal violet staining based analysis; format: toxicity
[8] = target: T1, Trypanothione reductase (Leishmania infantum, UniProt A4HSF7); test: Disruption of HIS-FLAG-tagged recombinant Leishmania infantum TryR dimerization expressed in Escherichia coli Rossetta BL21 (DE3) cells incubated for 16 hrs by ELISA analysis
T1 sequence (A4HSF7 whole entry): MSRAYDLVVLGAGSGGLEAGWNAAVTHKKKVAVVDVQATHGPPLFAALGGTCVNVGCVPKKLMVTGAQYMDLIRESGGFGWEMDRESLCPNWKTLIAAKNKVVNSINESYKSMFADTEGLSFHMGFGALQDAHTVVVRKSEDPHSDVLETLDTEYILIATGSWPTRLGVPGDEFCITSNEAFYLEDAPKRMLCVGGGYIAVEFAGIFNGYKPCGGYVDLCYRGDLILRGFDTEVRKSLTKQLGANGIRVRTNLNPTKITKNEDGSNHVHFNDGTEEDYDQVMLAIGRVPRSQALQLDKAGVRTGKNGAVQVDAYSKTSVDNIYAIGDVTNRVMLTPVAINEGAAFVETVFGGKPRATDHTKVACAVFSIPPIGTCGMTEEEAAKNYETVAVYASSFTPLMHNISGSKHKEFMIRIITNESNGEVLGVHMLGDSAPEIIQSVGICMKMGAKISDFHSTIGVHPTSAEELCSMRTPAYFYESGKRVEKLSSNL
Procedure, shortened: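 400 nM HIS-FLAG-tagged LiTryR (co-purified with HIS-tagged LiTryR as heterodimer) incubated with compound (3.1–75 μM) in 50 mM Tris pH 8.0, 300 mM NaCl, 16 h, 37 °C with vigorous shaking; centrifuged, supernatant captured on α-FLAG plates, detected with HRP-α-HIS antibody and o-phenylenediamine, A490. Signal normalized to DMSO; IC50 by nonlinear regression; triplicate, three independent experiments.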

[9] = target: T1, Trypanothione reductase; test: Inhibition of HIS-tagged recombinant Leishmania infantum TryR oxidoreductase activity expressed in Escherichia coli in the presence of NADPH by spectrophotometry based DTNB-coupled assay
Procedure, shortened: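 HIS-tagged LiTryR was used in a DTNB-coupled assay at 26 °C. Buffer: 40 mM HEPES pH 7.5, 1 mM EDTA, 30 µM NADP+, 25 µM DTNB, 150 µM NADPH, 1.75% DMSO. Standard runs used 1 µM TS2 and 7 nM enzyme; cross-species runs used 50 µM TS2 and 0.5 nM enzyme. Started with NADPH + TS2; TNB read at 412 nm. Compounds were screened at 75 µM first. Three independent experiments.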

[10] = tested on: Leishmania infantum; test: Antileishmanial activity against Leishmania infantum promastigotes assessed as reduction in parasite growth at 5 mM treated for 72 hrs; format: functional, organism-based
[11] = tested on: Leishmania infantum; test: Antileishmanial activity against H2O2-induced Leishmania infantum promastigotes assessed as reduction in non-protein thiol content at 5 mM treated for 72 hrs by CMF diacetate probe based flow cytometry relative to control; format: functional; set-up: scale not given: the % may be the effect or the level left
Procedure, shortened: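 Promastigotes grown in RPMI-1640 with 10% FCS and 25 mM HEPES pH 7.2 at 26 °C. Treatments were 75 µM for 1 h, 5 mM BSO for 72 h, or both combined; vehicle served as control. Some parasites were also H2O2-treated. Non-protein thiols read by flow cytometry as CMF diacetate green fluorescence in PI-excluding live parasites. Means of nine independent experiments with 99.0% confidence intervals.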

NCCCCc1cn(-c2ccc(-c3nc(CCc4ccccc4)cs3)c(OCCN3CCNC3=O)c2)nn1.O=C(O)C(F)(F)F
selectivity ratio [1]: < 1 | solubility thermodynamic at 24 h [2]: 6.4 mg/mL | CC50 at 72 h [3]: 27.8 µM | pEC50 [4]: 4.53

C[n+]1nn(-c2ccc(-c3nc(CCc4ccc(Oc5ccccc5)cc4)c(-c4ccccc4)s3)c(OCCN3CCNC3=O)c2)cc1CCCCN
selectivity ratio [5]: 4 | pEC50 [6]: 5.05 | CC50 at 24 h [7]: 35.2 µM | pIC50 [8]: < 4.12 | pIC50 [9]: 5.11

NCCCCc1cn(-c2ccc(-c3nc(-c4ccccc4)c(-c4ccccc4)s3)c(OCCN3CCNC3=O)c2)nn1
selectivity ratio [1]: > 3.1 | CC50 at 72 h [3]: > 75 µM | pEC50 [4]: 4.62

CCCCS(=N)(=O)CCC(N)C(=O)O (racemic) [BUTHIONINE SULFOXIMINE]
Activity [10]: inactive | Activity [11]: 50%

C[n+]1nn(-c2ccc(-c3nc(CCc4ccccc4)cs3)c(OCCN3CCNC3=O)c2)cc1CCCN
selectivity ratio [5]: < 1 | pEC50 [6]: < 4.12 | CC50 at 24 h [7]: > 75 µM | pIC50 [9]: 4.38

COc1cc(-n2cc(CCCCN)[n+](C)n2)ccc1-c1nc(CCc2ccccc2)cs1
selectivity ratio [5]: > 3.8 | pEC50 [6]: 4.70 | CC50 at 24 h [7]: > 75 µM | pIC50 [8]: < 4.12 | pIC50 [9]: 4.74

C[n+]1nn(-c2ccc(-c3nc(-c4ccc(Oc5ccccc5)cc4)c(-c4ccccc4)s3)c(OCCN3CCNC3=O)c2)cc1CCCCN
selectivity ratio [5]: > 6.1 | pEC50 [6]: 4.91 | selectivity ratio [1]: 2.8 | CC50 at 24 h [7]: > 75 µM | CC50 at 72 h [3]: 42.6 µM | pIC50 [8]: < 4.12 | pIC50 [9]: 5.38 | pEC50 [4]: 4.82

CCCCCCCCCCCCCCCCOP(=O)([O-])OCC[N+](C)(C)C [MILTEFOSINE]
selectivity ratio [1]: > 125 | CC50 at 72 h [3]: > 75 µM | pEC50 [4]: 6.22

C[n+]1nn(-c2ccc(-c3nc(CCc4ccc(-c5ccccc5)cc4)c(-c4ccccc4)s3)c(OCCN3CCNC3=O)c2)cc1CCCCN
selectivity ratio [5]: 7.8 | pEC50 [6]: 5.22 | selectivity ratio [1]: 2.2 | CC50 at 24 h [7]: 46.5 µM | CC50 at 72 h [3]: 54.5 µM | pIC50 [8]: < 4.12 | pIC50 [9]: 5.17 | pEC50 [4]: 4.62

C[n+]1nn(-c2ccc(-c3nc(-c4ccccc4)c(-c4ccccc4)s3)c(OCCN3CCNC3=O)c2)cc1CCCCN
selectivity ratio [5]: > 5.8 | pEC50 [6]: 4.89 | CC50 at 24 h [7]: > 75 µM | CC50 at 72 h [3]: > 75 µM | pIC50 [9]: 5.41 | pEC50 [4]: 4.13

C[n+]1nn(-c2ccc(-c3nc(CCc4ccc(-c5ccccc5)cc4)cs3)c(OCCN3CCNC3=O)c2)cc1CCCN.O=C(O)C(F)(F)F.O=S(=O)([O-])C(F)(F)F
selectivity ratio [5]: > 15.6 | pEC50 [6]: 5.32 | selectivity ratio [1]: > 10.3 | solubility thermodynamic at 24 h [2]: 21.6 mg/mL | CC50 at 24 h [7]: > 75 µM | CC50 at 72 h [3]: > 75 µM | pIC50 [8]: 4.34 | pEC50 [4]: 5.14
